Results: ChEMBL document CHEMBL1926676, “Antimalarial β-carboline and indolactam alkaloids from Marinactinospora thermotolerans, a deep sea isolate” (J Nat Prod, 2011)

Key:
HeLa = assay: Cytotoxicity against human HeLa cells after 48 hrs by MTT assay; type: functional, cell-based
Outline: (§1)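 Cells grown in RPMI-1640 with 10% FBS, 37 °C, 5% CO2. Seeded at 2 × 10^3 cells per well and left 12 h. Compounds added in DMSO at various concentrations for 48 h. MTT (1 mg/mL in PBS) then added for 4 h at 37 °C. Formazan dissolved in DMSO and absorbance read.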

A549 = assay: Cytotoxicity against human A549 cells after 48 hrs by MTT assay; type: functional, cell-based; conditions: A549, 48 h; outline: as §1
MDA-MB-231 = assay: Cytotoxicity against human MDA-MB-231 cells after 48 hrs by MTT assay; type: functional, cell-based; conditions: MDA-MB-231, 48 h; outline: as §1
SMMC-7721 = assay: Cytotoxicity against human SMMC7721 cells after 48 hrs by MTT assay; type: functional, cell-based; conditions: SMMC-7721, 48 h; outline: as §1
SW1990 = assay: Cytotoxicity against human SW1990 cells after 48 hrs by MTT assay; type: functional, cell-based; conditions: SW1990, 48 h; outline: as §1
DU-145 = assay: Cytotoxicity against human DU145 cells after 48 hrs by MTT assay; type: functional, cell-based; conditions: DU-145, 48 h; outline: as §1
NCI-H460 = assay: Cytotoxicity against human NCI-H460 cells after 48 hrs by MTT assay; type: functional, cell-based; conditions: NCI-H460, 48 h; outline: as §1
MCF7 = assay: Cytotoxicity against human MCF7 cells after 48 hrs by MTT assay; type: functional, cell-based; conditions: MCF7, 48 h; outline: as §1
Plasmodium falciparum [1] = assay: Antiplasmodial activity against multidrug-resistant Plasmodium falciparum Dd2 assessed as parasitaemia after 72 hrs using SYBR Green 1 staining by fluorescence method; type: functional, organism-based; conditions: Dd2, 72 h
Outline: (§2)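 Blood-stage P. falciparum cultures at 0.2% parasitemia, 2% hematocrit, given serially diluted compound in quadruplicate; 72 h at 37 °C. Lysis buffer with SYBR Green I (0.2 μL/mL) added, 1 h in dark, then relative fluorescence read. IC50 by nonlinear regression of logistic dose-response curves.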

Plasmodium falciparum [2] = assay: Antiplasmodial activity against drug-sensitive Plasmodium falciparum 3D7 assessed as parasitaemia after 72 hrs using SYBR Green 1 staining by fluorescence method; type: functional, organism-based; conditions: 3D7, 72 h; outline: as §2

Row | SMILES | IC50 (HeLa) [µM] | IC50 (A549) [µM] | IC50 (MDA-MB-231) [µM] | IC50 (SMMC-7721) [µM] | IC50 (SW1990) [µM] | IC50 (DU-145) [µM] | IC50 (NCI-H460) [µM] | IC50 (MCF7) [µM] | IC50 (Plasmodium falciparum [1]) [µM] | IC50 (Plasmodium falciparum [2]) [µM]
1 | C=CC(C)(C)c1ccc2c3c(c[nH]c13)C[C@@H](CO)NC(=O)[C@H](C(C)C)N2C [PENDOLMYCIN] | > 50 | > 50 | > 50 | > 50 | > 50 | > 50 | > 50 | > 50 | – | –
2 | C=CC(C)(C)c1ccc2c3c(c[nH]c13)C[C@@H](CO)NC(=O)[C@H]([C@@H](C)CC)N2C [METHYLPENDOLMYCIN] | > 50 | > 50 | > 50 | > 50 | > 50 | > 50 | > 50 | > 50 | – | –
3 | CC(=O)c1nc(C(=O)NCCc2ccc(O)cc2)cc2c1[nH]c1ccccc12 | > 50 | > 50 | > 50 | > 50 | > 50 | > 50 | > 50 | > 50 | 15.6 | 16.6
4 | CC(=O)c1nc(C(=O)NCCc2ccccc2)cc2c1[nH]c1ccccc12 | > 50 | > 50 | > 50 | > 50 | > 50 | > 50 | > 50 | > 50 | 3.38 | 3.09
5 | CC(=O)c1nccc2c1[nH]c1ccccc12 | > 50 | > 50 | > 50 | > 50 | > 50 | > 50 | > 50 | > 50 | – | –
6 | C=CC(C)(C)c1ccc2c3c(c[nH]c13)C[C@@H](CO)NC(=O)[C@H]([C@@H](C)CC)N2 | > 50 | > 50 | > 50 | > 50 | > 50 | > 50 | > 50 | > 50 | 18.7 | 20.8
7 | COc1ccc(CCNC(=O)c2cc3c([nH]c4ccccc43)c(C(C)=O)n2)cc1 [MARINACARBOLINE A] | > 50 | > 50 | > 50 | > 50 | > 50 | > 50 | > 50 | > 50 | 1.92 | 36
8 | CC(=O)c1nc(C(=O)NCCc2c[nH]c3ccccc23)cc2c1[nH]c1ccccc12 [MARINACARBOLINE D] | > 50 | > 50 | > 50 | > 50 | > 50 | > 50 | > 50 | > 50 | 3.59 | 5.39
9 | C=CC(C)(C)c1ccc2c3c(c[nH]c13)C[C@@H](CO[C@@H]1O[C@@H](CO)[C@H](O)[C@@H](O)[C@@H]1O)NC(=O)[C@H]([C@@H](C)CC)N2C | > 50 | > 50 | > 50 | > 50 | > 50 | > 50 | > 50 | > 50 | 5.03 | 10.4
